Results on two molecules are retold here after ChEMBL document CHEMBL1154934, “Identification of piperazine-bisamide GHSR antagonists for the treatment of obesity” (Bioorg Med Chem Lett, 2010).

In data set [1] the target is Voltage-gated inwardly rectifying potassium channel KCNH2 (Homo sapiens, UniProt Q12809). Put plainly: Inhibition of human ERG.
Data set [2] deals with T1, Growth hormone secretagogue receptor type 1 (Homo sapiens, UniProt Q92847). Put plainly: Agonist activity at human GHSR expressed in CHO cells assessed as increase in ghrelin-induced [3H]IP accumulation at 10 uM after 1 hr by scintillation counting relative to ghrelin. It is filed as functional, cell-based. The gist of the method:
(§1)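 CHO cells stably expressing human or rat GHSR labelled 12 h with 3H-inositol (1 µCi/mL in DMEM), then exposed to ghrelin or compound at 37 °C for 1.0 h. Lysis with 20 mM formic acid, 4 °C, 4 h. Extract taken onto SPA beads, 12 h in the dark, then radioactivity counted. IP accumulation expressed as % of maximal ghrelin response at 10, 1.0 and 0.1 µM.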

Data set [3] concerns the target Growth hormone secretagogue receptor type 1 (Rattus norvegicus) (UniProt O08725). Put plainly: Agonist activity at rat GHSR expressed in CHO cells assessed as increase in ghrelin-induced [3H]IP accumulation at 10 uM after 1 hr by scintillation counting relative to ghrelin. It is filed as functional, cell-based. The gist of the method: as §1
The target of data set [4] is D(2) dopamine receptor (Homo sapiens, UniProt P14416). Description: Inhibition of dopamine D2 receptor.
Chain of D(2) dopamine receptor (P14416 whole entry): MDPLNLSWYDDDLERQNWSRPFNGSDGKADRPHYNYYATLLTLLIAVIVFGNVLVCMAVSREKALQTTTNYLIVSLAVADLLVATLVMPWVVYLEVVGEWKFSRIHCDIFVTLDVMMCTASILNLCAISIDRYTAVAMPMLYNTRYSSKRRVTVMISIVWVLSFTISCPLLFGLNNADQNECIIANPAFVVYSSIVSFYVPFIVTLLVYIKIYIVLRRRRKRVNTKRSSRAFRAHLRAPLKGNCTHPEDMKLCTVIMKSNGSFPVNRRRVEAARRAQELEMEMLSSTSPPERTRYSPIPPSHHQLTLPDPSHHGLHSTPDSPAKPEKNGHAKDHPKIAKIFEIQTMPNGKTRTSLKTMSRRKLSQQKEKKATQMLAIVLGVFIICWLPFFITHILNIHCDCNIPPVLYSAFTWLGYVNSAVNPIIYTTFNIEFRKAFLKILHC
Data set [5] can be described thus: Clearance in rat at 2 mg/kg, iv. It is filed as ADME, organism-based. The arrangement: dose 2 mg/kg, route intravenous. As to conditions: in vivo. Summed up: (§2)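 Rats dosed iv at 2.0 mg/kg for clearance, MRT and Vdss. Oral dosing at 0.5 mg/kg for bioavailability (F).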
The target of data set [6] is T1, Growth hormone secretagogue receptor type 1. Put plainly: Agonist activity at human GHSR expressed in CHO cells assessed as increase in ghrelin-induced [3H]IP accumulation at 0.1 uM after 1 hr by scintillation counting relative to ghrelin. The format is functional, cell-based. The gist of the method: as §1
The target of data set [7] is Growth hormone secretagogue receptor type 1 (Rattus norvegicus, UniProt O08725). Put plainly: (§3) Inhibition of rat GHSR expressed in CHOK1 cells assessed as inhibition of ghrelin-induced intracellular calcium flux by aequorin flash luminescence assay. The format is functional, cell-based, CHO-K1. On the technique in general: Calcium flux is commonly read through the fluorescence of an indicator in the cells.
Chain of Growth hormone secretagogue receptor type 1 (Rattus norvegicus, UniProt O08725) (O08725 whole entry): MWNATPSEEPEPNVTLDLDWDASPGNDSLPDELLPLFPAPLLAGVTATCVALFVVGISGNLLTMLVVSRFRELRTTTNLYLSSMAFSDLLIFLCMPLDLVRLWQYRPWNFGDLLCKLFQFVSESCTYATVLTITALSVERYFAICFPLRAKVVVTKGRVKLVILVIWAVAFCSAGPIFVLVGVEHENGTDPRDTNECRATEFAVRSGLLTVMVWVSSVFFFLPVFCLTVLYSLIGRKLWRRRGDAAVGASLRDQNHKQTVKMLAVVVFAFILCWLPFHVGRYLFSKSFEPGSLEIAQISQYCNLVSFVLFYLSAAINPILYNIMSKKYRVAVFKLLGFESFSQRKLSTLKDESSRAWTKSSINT

Data set [8] has as its target Mu-type opioid receptor (Homo sapiens, UniProt P35372). Description: Inhibition of mu opioid receptor.
Data set [9] deals with Growth hormone secretagogue receptor type 1 (Rattus norvegicus) (UniProt O08725). Put plainly: Agonist activity at rat GHSR expressed in CHO cells assessed as increase in ghrelin-induced [3H]IP accumulation at 1 uM after 1 hr by scintillation counting relative to ghrelin. The format is functional, cell-based. The gist of the method:
as §1

Data set [10] can be described thus: Mean residence time in rat at 2 mg/kg, iv. It is filed as ADME, organism-based. The arrangement: dose 2 mg/kg, route intravenous. Conditions: in vivo. The gist of the method: as §2
The target of data set [11] is Muscarinic acetylcholine receptor M3 (Homo sapiens, UniProt P20309). Description: Inhibition of muscarinic M3 receptor.
Chain of Muscarinic acetylcholine receptor M3 (P20309 whole entry): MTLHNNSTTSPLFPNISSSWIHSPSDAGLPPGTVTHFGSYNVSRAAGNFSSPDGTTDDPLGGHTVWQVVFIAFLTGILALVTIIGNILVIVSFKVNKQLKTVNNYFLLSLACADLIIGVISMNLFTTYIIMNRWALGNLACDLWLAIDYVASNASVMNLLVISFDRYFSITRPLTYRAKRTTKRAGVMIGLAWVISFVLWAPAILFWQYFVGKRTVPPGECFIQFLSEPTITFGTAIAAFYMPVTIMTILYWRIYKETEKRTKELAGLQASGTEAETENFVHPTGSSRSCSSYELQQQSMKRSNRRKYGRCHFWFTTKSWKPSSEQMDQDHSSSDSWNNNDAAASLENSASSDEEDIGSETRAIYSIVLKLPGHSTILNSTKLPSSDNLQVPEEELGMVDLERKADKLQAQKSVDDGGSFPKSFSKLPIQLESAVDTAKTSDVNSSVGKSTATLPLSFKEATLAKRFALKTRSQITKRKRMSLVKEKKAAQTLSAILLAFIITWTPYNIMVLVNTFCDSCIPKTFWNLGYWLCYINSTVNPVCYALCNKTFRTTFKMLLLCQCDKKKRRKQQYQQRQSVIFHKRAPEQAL
In data set [12] the target is D(3) dopamine receptor (Homo sapiens, UniProt P35462). Description: Inhibition of dopamine D3 receptor.
Chain of D(3) dopamine receptor (P35462 whole entry): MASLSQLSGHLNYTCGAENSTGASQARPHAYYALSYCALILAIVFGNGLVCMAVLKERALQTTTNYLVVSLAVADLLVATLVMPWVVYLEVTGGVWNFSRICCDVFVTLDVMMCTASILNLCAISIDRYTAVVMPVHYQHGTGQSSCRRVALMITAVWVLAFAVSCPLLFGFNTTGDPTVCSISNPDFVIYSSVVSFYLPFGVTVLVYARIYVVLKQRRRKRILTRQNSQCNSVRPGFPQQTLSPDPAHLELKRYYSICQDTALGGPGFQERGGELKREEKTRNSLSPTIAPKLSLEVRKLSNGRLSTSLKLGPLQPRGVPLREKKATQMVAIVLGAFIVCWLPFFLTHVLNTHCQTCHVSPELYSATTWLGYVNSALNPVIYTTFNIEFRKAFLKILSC
A short description of data set [13]: Oral bioavailability in rat at 0.5 mg/kg. The format is ADME, organism-based. Conditions: in vivo. Summed up:
as §2

Data set [14] in a line: Induction of growth hormone release from Sprague-Dawley rat pituitary cells at 1 uM after 20 mins by RIA assay relative to ghrelin. The format is functional, Pituitary gland cell. Summed up: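 Pituitary cells from 6–8-week-old male SD rats plated on poly-D-lysine and cultured 3 days at 37 °C. Washed with DMEM assay buffer (20 mM Hepes, 0.3% BSA) and held 5 min at 37 °C. Treated with rat ghrelin or compound for 20 min, then GH release measured as % of maximal ghrelin response. Means of three determinations.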

Data set [15] has as its target T1, Growth hormone secretagogue receptor type 1. Description: Agonist activity at human GHSR expressed in CHO cells assessed as increase in ghrelin-induced [3H]IP accumulation at 1 uM after 1 hr by scintillation counting relative to ghrelin. It is filed as functional, cell-based. Summed up:
as §1

The nature of data set [16]: Inhibition of cytochrome P450. It is filed as ADME.
Data set [17] addresses Sodium-dependent noradrenaline transporter (Homo sapiens, UniProt P23975). Put plainly: Inhibition of NET.
Data set [18] concerns the target T1, Growth hormone secretagogue receptor type 1. Put plainly: Antagonist activity at human GHSR expressed in CHOK1 cells assessed as inhibition of ghrelin-induced intracellular calcium flux by aequorin flash luminescence assay. It is filed as functional, cell-based, CHO-K1. Summed up: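 Aequorin flash luminescence in CHO-K1 cells stably co-expressing human ghrelin receptor and aequorin. […] IC50 values are means of three determinations.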

Data set [19] has as its target T2, 5-hydroxytryptamine receptor 2C (Homo sapiens, UniProt P28335).
T2 sequence (P28335 whole entry): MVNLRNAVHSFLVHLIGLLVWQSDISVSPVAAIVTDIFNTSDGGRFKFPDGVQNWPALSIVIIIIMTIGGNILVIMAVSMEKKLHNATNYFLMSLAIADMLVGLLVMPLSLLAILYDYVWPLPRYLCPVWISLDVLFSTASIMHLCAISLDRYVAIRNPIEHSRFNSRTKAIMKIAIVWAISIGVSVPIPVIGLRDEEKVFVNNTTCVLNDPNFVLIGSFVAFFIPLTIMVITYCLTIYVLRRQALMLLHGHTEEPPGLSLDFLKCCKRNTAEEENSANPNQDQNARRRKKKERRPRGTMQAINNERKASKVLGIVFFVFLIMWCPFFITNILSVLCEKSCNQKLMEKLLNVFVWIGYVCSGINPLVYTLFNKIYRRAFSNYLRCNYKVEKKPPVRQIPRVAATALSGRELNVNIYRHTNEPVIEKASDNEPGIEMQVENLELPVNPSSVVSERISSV
Description: Inhibition of 5HT2C (receptor).

A short description of data set [20]: Volume of distribution at steady state in rat at 2 mg/kg, iv. The format is ADME, organism-based. The arrangement: dose 2 mg/kg, route intravenous. As to conditions: in vivo, read-out: Vdss.
Data set [21] concerns the target Sodium-dependent serotonin transporter (Homo sapiens, UniProt P31645). Description: Inhibition of SERT.
Data set [22] concerns the target Growth hormone secretagogue receptor type 1 (Rattus norvegicus) (UniProt O08725). Description: Agonist activity at rat GHSR expressed in CHO cells assessed as increase in ghrelin-induced [3H]IP accumulation at 0.1 uM after 1 hr by scintillation counting relative to ghrelin. It is filed as functional, cell-based. The gist of the method:
as §1

Data set [23] deals with Kappa-type opioid receptor (Homo sapiens, UniProt P41145). Description: Inhibition of kappa opioid receptor.
In data set [24] the target is T3, Alpha-2A adrenergic receptor (Homo sapiens, UniProt P08913).
T3 sequence (P08913 whole entry): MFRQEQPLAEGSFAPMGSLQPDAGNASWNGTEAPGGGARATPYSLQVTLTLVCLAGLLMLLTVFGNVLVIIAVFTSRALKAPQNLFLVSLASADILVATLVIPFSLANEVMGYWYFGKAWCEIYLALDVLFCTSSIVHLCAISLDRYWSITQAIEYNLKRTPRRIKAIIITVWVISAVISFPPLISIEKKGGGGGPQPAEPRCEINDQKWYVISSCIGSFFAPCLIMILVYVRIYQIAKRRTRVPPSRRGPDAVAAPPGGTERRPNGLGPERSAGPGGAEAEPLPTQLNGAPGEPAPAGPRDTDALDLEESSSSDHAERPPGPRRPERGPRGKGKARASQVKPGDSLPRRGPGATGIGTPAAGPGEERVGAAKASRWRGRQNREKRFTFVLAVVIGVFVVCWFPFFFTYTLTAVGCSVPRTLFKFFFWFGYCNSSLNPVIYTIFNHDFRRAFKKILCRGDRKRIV
Put plainly: Inhibition of alpha2A adrenergic receptor.

Data set [25] addresses 5-hydroxytryptamine receptor 2A (Homo sapiens, UniProt P28223). Put plainly: Inhibition of 5HT2A (receptor).
Data set [26] is described as follows: Ratio of brain AUC to plasma AUC in FVB mouse. As to conditions: brain and plasma. The format is ADME, cell-free.
For data set [27], the target named is Sodium-dependent dopamine transporter (Homo sapiens, UniProt Q01959). Description: Inhibition of DAT.
For data set [28], the target named is Histamine H2 receptor (Homo sapiens, UniProt P25021). Put plainly: Inhibition of histamine H2 receptor.
Chain of Histamine H2 receptor (P25021 whole entry): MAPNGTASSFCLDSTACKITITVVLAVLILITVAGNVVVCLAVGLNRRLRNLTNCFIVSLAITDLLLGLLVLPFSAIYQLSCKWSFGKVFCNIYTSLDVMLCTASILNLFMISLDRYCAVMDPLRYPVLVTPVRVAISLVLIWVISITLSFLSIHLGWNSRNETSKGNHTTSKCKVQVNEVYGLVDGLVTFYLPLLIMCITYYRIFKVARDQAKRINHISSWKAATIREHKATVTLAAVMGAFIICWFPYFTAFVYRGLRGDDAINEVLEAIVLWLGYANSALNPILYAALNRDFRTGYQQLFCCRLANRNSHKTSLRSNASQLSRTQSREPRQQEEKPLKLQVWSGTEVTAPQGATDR
Data set [29] in a line: Metabolic stability in human liver microsomes assessed as compound remaining at 1 uM after 30 mins. The format is ADME, Microsome. Conditions: read-out: Stability. Summed up:
(§4)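 Compound incubated at 1.0 µM initial concentration with rat or human liver microsomes for 30 min. Percentage of compound remaining determined.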
For orientation: Liver microsomes are vesicles of endoplasmic reticulum, rich in cytochrome P450 enzymes.

The target of data set [30] is Growth hormone secretagogue receptor type 1 (Rattus norvegicus) (UniProt O08725). Described as §3. Conditions: CHO-K1. The format is functional, cell-based.
Chain of Growth hormone secretagogue receptor type 1 (Rattus norvegicus) (O08725 whole entry): as the sequence (O08725 whole entry) above
Data set [31] can be described thus: Clearance in mouse at 0.5 mg/kg, iv. As to conditions: in vivo. Further details: dose 0.5 mg/kg, route intravenous. The format is ADME, organism-based. The gist of the method:
(§5)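 Mice dosed intravenously at 0.5 mg/kg. Clearance, MRT and Vdss derived from plasma pharmacokinetics.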

The nature of data set [32]: Fraction unbound in mouse plasma. It is filed as ADME, cell-free.
Data set [33] in a line: Mean residence time in mouse at 0.5 mg/kg, iv. The format is ADME, organism-based. Further details: dose 0.5 mg/kg, route intravenous. Conditions: in vivo. The gist of the method: as §5
Data set [34] can be described thus: Volume of distribution at steady state in mouse at 0.5 mg/kg, iv. It is filed as ADME, organism-based. The arrangement: dose 0.5 mg/kg, route intravenous. Conditions: in vivo, read-out: Vdss. The gist of the method: as §5
Data set [35] is described as follows: Ratio of brain AUC to plasma AUC in mdr1a knockout mouse. The format is ADME, cell-free. Conditions: brain and plasma.
Data set [36] deals with MDCK. Description: Ratio of apparent permeability from basolateral to apical over apical to basolateral side of MDCK cells expressing human MDR1. As to conditions: dog.
Data set [37] is described as follows: Inhibition of rat ghrelin-stimulated growth hormone release from Sprague-Dawley rat pituitary cells pretreated for 10 mins before rat ghrelin challenge measured after 20 mins by RIA assay. The format is functional, cell-based. Conditions: Pituitary gland cell. The gist of the method:
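Primary pituitary cells from 6–8-week-old male SD rats cultured 3 days at 37 °C, then washed in DMEM/20 mM Hepes/0.3% BSA buffer. Compound pretreatment for 10 min, then co-incubation with rat ghrelin (0.2 µM) plus compound for another 20 min. GH release measured and IC50 derived. Means of three determinations.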

Data set [38] can be described thus: Fraction unbound in rat plasma. The format is ADME, cell-free.
Data set [39] in a line: Metabolic stability in rat liver microsomes assessed as compound remaining at 1 uM after 30 mins. The format is ADME, Microsome. As to conditions: read-out: Stability. Summed up: as §4

T1 sequence (Q92847 whole entry): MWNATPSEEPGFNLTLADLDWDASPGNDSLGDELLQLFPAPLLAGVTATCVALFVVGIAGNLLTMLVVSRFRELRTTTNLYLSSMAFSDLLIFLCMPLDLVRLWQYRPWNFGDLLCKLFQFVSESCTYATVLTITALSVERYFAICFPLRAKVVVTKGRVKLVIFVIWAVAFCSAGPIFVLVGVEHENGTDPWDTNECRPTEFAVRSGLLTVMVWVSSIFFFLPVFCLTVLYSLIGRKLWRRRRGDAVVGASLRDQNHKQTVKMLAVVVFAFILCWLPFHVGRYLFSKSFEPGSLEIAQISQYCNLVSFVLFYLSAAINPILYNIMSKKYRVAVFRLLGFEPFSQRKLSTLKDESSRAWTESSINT
Chain of 5-hydroxytryptamine receptor 2A (P28223 whole entry): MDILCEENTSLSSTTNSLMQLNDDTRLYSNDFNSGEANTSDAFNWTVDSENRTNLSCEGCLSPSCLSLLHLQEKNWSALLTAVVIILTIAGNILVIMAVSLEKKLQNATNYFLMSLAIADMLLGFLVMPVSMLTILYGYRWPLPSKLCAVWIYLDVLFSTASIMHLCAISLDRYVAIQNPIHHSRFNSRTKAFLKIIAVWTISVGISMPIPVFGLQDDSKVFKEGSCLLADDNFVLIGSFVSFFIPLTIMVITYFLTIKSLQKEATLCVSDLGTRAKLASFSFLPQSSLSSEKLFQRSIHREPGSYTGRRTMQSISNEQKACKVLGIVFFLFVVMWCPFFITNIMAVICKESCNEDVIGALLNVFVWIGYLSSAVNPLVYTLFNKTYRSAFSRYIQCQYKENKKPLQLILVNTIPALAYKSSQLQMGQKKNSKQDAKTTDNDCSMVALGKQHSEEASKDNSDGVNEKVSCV
Chain of Mu-type opioid receptor (P35372 whole entry): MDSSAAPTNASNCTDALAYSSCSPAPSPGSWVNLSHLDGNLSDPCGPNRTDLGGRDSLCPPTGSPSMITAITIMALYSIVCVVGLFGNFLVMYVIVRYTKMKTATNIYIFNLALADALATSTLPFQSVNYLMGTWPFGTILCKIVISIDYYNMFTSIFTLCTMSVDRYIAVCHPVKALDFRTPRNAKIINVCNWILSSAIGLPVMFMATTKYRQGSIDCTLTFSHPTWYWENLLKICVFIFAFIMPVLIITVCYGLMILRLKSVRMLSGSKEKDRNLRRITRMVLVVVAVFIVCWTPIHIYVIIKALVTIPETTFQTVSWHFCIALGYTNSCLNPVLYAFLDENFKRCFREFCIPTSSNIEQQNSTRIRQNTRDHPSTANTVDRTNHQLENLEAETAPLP
Chain of Sodium-dependent noradrenaline transporter (P23975 whole entry): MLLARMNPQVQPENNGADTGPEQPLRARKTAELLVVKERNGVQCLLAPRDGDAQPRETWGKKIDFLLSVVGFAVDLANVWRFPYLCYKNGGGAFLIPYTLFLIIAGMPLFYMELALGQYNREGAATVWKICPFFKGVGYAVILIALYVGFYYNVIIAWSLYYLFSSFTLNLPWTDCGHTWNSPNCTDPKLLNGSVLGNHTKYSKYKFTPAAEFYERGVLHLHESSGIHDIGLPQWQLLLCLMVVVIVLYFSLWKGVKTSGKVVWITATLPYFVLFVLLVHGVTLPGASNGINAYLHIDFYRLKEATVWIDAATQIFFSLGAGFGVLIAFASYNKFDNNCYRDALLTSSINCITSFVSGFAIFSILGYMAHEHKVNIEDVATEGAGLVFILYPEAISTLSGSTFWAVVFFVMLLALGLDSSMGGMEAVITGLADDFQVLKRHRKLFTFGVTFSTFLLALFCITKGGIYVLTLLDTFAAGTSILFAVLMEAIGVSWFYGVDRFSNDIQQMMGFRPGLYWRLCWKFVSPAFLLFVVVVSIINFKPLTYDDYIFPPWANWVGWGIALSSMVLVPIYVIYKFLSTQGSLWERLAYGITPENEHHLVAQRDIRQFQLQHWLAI
Chain of Sodium-dependent serotonin transporter (P31645 whole entry): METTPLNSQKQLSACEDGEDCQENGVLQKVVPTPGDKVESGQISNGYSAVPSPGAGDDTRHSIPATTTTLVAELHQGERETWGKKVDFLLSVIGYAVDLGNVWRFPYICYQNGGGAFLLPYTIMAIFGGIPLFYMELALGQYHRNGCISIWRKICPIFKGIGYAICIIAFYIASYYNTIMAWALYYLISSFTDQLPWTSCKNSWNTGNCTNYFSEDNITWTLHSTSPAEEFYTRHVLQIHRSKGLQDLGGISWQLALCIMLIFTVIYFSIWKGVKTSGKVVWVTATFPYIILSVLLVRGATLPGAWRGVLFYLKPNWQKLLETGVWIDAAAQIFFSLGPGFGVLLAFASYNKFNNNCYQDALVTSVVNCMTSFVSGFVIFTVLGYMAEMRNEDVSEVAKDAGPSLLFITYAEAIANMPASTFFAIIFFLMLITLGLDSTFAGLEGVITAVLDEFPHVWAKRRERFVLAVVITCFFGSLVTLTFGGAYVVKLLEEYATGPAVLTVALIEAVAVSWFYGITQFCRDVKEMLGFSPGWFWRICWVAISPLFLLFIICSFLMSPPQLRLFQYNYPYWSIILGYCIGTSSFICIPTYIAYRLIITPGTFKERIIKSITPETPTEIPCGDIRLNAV

By IC50 is commonly meant the concentration that inhibits the measured activity by half. In general, Ki refers to the equilibrium dissociation constant of an inhibitor or competing ligand from its target. A low value points to a stronger hold on the target. In general, clearance refers to a measure of how efficiently the substance is removed, as volume per time. A word on the MRT: it is the average time that molecules of a dose stay in the body. As usually defined, the bioavailability is dose-corrected exposure relative to a reference, in per cent. A lower bioavailability goes with little systemic uptake. As usually defined, the Kp is tissue or fluid exposure divided by exposure in the circulation. As to `C[C@H]1CN(C(=O)c2ccc(-c3ccccc3F)cc2)CCN1C(=O)c1ccc2cc[nH]c2c1`, the IC50 in data set [1] was over 10 µM; in data set [7] it was 2 nM; in data set [16], over 10 µM; in data set [18] it was 9.1 nM. In addition, the Activity was 33% in [2]; 33% in data set [3]; 21% in [6]; 42% in data set [9]; 24% in data set [14]; 31% in data set [15]. In data set [22], the Activity came out at 41%. The Ki in data set [4], in data set [8], in [11], in data set [12], in data set [17] and in [19] was over 10 µM throughout. The inhibition constant Ki in data set [21], in data set [23], in [24], in [25], in data set [27] and in data set [28] was over 10 µM throughout. The molecule also had a clearance in data set [5] of 35 mL/min/kg. Besides, the MRT in data set [10] came out at 1.9 h. Further, the bioavailability in [13] was determined as 17%. Also, the Vd in data set [20] came out at 3.7 L/kg. Moreover, the Kp in data set [26] is 0.26.
For orientation: fraction unbound means free concentration divided by total concentration. A lower fraction unbound goes with extensive binding. With `C[C@H]1CN(C(=O)c2ccc(-c3ccncc3)c(F)c2)CCN1C(=O)c1ccc2cc[nH]c2c1`, the Activity in data set [3] is -16%. In addition, the results for the remaining at 0.5 h, 1 µM in data set [29] and in data set [39] were 87% and 78%, respectively. Also, the figures for the IC50 in data set [30], in data set [18] and in data set [37] were 10.3 nM, 12.2 nM and 93 nM, respectively. The molecule also gave a clearance in [31] of 32.7 mL/min/kg. The fraction unbound in data set [32] and in data set [38] was 0.04 in each case. In [33], this molecule had an MRT of 42 min. Further, the Vd in [34] stood at 1.4 L/kg. For the same molecule, the Kp in [35] was 2.3; in data set [26], 0.16. Besides, the Ratio in data set [36] is 1.7.
